Source: PubChem BioAssay (several laboratories)
PAFAH2 inh = inhibitors of human PAFAH2. Q99487. recombinant PAFAH2, FP-rhodamine activity probe, fluorescence polarization. inhibition, % at 3.39 µM. 0.99% of 340,000 active. AID 492956;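 active = inhibition above the mean over all tested compounds plus 3 SD, cut at about 30% in these data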;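 note: inhibitors block probe labeling of enzyme so polarization drops; 0% = enzyme with DMSO and 100% = wells lacking PAFAH2 protein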
PAFAH1B3 inh = inhibitors of human PAFAH1B3; Q15102; recombinant PAFAH1B3, FP-rhodamine probe, fluorescence polarization; inhibition, % at 3.39 µM; 0.28% of 340,000 active; AID 492972;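 active = inhibition above the screen-wide average of all tested compounds plus 3 SD, cut at about 25% in these data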;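 note: 0% = enzyme with DMSO only and 100% = wells lacking PAFAH1B3 protein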
Apaf1 inhib = inhibitors of human Apaf-1 apoptosome | O14727 | reconstituted apoptosome caspase-3 activity, DEVD-Rh110 fluorescence | inhibition, % at 20 µM | 0.71% of 330,000 active; active = inhibition of at least 40% at 20 µM;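 note: plate controls were DMSO wells for no effect and DEVD-CHO caspase inhibitor wells for full effect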
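Material: reconstituted apoptosome with Apaf-1, cytochrome c, caspase-9, procaspase-3, dATP; medium: pH 7.5 Hepes buffer with CHAPS, BSA, DTT; also added: cytochrome c and DEVD-Rh110 substrate; timing: 30 min plus 50 min, RT; signal: Rh110 fluorescence intensity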
pPAFAH FP inh = inhibitors of human plasma PAF acetylhydrolase (pPAFAH). Q13093. recombinant pPAFAH, FP-rhodamine probe fluorescence polarization. inhibition, % at 3.39 µM. 1.5% of 330,000 active. AID 463082;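 active = inhibition above the mean inhibition across the screen plus 3 SD, cut at about 25% in these data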;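 note: inhibitors block binding of the rhodamine activity-based probe so polarization drops; 0% = enzyme with DMSO and 100% = wells lacking pPAFAH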
Target sequence (Q13093 whole entry, looked up): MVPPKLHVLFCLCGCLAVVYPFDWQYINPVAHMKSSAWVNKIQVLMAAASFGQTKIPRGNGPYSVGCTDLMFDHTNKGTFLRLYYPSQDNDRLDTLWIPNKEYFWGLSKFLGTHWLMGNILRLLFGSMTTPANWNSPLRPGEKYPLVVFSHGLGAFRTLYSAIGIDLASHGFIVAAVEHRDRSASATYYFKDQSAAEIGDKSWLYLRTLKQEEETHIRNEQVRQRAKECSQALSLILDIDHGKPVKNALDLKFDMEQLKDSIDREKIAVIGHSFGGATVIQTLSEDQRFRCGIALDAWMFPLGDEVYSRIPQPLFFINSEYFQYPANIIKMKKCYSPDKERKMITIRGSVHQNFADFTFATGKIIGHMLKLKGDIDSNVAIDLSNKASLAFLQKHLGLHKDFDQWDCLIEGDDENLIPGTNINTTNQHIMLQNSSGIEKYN
PAFAH1B2 inh = blocks human PAF acetylhydrolase 1b catalytic subunit 2; 1.2% of 340,000 active; AID 492953; inhibition, % at 3.39 µM; P68402; recombinant PAFAH1B2, FP-rhodamine activity probe, fluorescence polarization;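 active = inhibition above the mean of all tested compounds plus 3 SD, cut at about 24% in these data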;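 note: 0% = enzyme with DMSO and 100% = wells lacking PAFAH1B2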
Target sequence (P68402 whole entry, looked up): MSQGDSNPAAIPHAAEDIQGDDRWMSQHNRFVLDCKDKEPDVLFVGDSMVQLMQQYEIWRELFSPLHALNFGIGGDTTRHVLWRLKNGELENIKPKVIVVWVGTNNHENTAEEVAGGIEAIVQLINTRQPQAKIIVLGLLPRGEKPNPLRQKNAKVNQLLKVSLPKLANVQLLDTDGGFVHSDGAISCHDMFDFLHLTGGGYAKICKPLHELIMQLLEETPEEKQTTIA
PAFAH2 FP conf = confirmation of human PAFAH2 inhibitors | shares compounds with PAFAH2 inh | recombinant PAFAH2, FP-rhodamine activity probe, fluorescence polarization | inhibition, % at 3.39 µM | 65% of 2,300 active;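 active = mean inhibition over three repeats above a set limit taken from the earlier primary screen, cut at about 30% in these data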;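 note: inhibitor blocks binding of rhodamine activity probe so polarization falls; 0% = enzyme with DMSO and 100% = wells lacking PAFAH2 protein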
Starred values were filed as active, the others as inactive. Sampled rows, rich in hits. Any-hit rate of the full collection: about 3.1%.

Screening O=C(COC(=O)c1ccc(O)cc1O)NC1CCCCCC1 returned PAFAH2 inh 46*, PAFAH1B3 inh 3, Apaf1 inhib -8, pPAFAH FP inh 10, PAFAH1B2 inh 5 and PAFAH2 FP conf 31*.
COc1ccccc1/C=C/C(=O)OCC(=O)N1c2ccccc2CC1C (stereo not drawn) was read as PAFAH2 inh 34*, PAFAH1B3 inh -2, Apaf1 inhib 2, pPAFAH FP inh -1, PAFAH1B2 inh -1 and PAFAH2 FP conf 12.
Screening O=C(COC(=O)c1ccc(CNS(=O)(=O)c2ccc(F)c(Cl)c2)cc1)NCC1CCCCC1 returned PAFAH2 inh 59*, PAFAH1B3 inh 4, Apaf1 inhib 8, pPAFAH FP inh 7, PAFAH1B2 inh 5 and PAFAH2 FP conf 66*.
`CCn1cnc2cc(NCc3ccc(Br)cc3)ccc21` gave Apaf1 inhib 9 and pPAFAH FP inh 9.
`Cc1oc(-c2ccccc2F)nc1CSCC(=O)NC1CCC(C)CC1` (stereo not drawn) gave PAFAH2 inh 0, PAFAH1B3 inh 9, Apaf1 inhib 7, pPAFAH FP inh 4 and PAFAH1B2 inh 1.
`Cc1ccc(-c2nnc(SCC#CCOC(=O)c3cccs3)o2)cc1` gave PAFAH2 inh 4, PAFAH1B3 inh -1, Apaf1 inhib 11, pPAFAH FP inh 1 and PAFAH1B2 inh 10.
Screening Cc1oc2c(c1C(=O)NC(Cc1c[nH]c3ccccc13)C(=O)O)CCCC2 (stereo not drawn) returned PAFAH2 inh 39*, PAFAH1B3 inh 4, Apaf1 inhib 5, pPAFAH FP inh 8, PAFAH1B2 inh 4 and PAFAH2 FP conf 15.
For CSc1ccccc1NC(=O)COC(=O)c1ccc(O)cc1 the results were PAFAH2 inh 54*, PAFAH1B3 inh 9, Apaf1 inhib -1, pPAFAH FP inh 16, PAFAH1B2 inh 2 and PAFAH2 FP conf 38*.
O=C(COC(=O)c1cccs1)NCc1ccccc1 was read as PAFAH2 inh 47*, PAFAH1B3 inh 10, Apaf1 inhib -1, pPAFAH FP inh 6, PAFAH1B2 inh 2 and PAFAH2 FP conf 34*.
`Cn1cnc(S(=O)(=O)Nc2ccccc2N2CCOCC2)c1` gave Apaf1 inhib -3 and pPAFAH FP inh -7.
O=C(COC(=O)c1cc(Cl)ccc1[N+](=O)[O-])NCc1ccc(Cl)cc1Cl was read as PAFAH2 inh 30*, PAFAH1B3 inh 5, Apaf1 inhib 9, pPAFAH FP inh 1, PAFAH1B2 inh 9 and PAFAH2 FP conf 25.
`COCCNC(=O)CSc1ccc(Cl)cc1` gave PAFAH2 inh 8, PAFAH1B3 inh -5, Apaf1 inhib -3, pPAFAH FP inh -5 and PAFAH1B2 inh 23.
Screening O=C(O)/C(=C\c1ccc(Cl)c([N+](=O)[O-])c1)c1ccc(S(=O)(=O)N2CCCCC2)s1 returned PAFAH2 inh 32*, PAFAH1B3 inh 14, Apaf1 inhib 7, pPAFAH FP inh 18, PAFAH1B2 inh 21 and PAFAH2 FP conf 8.
Screening CCOc1ncccc1C(=O)OCC(=O)Nc1ccc2c(c1)OCCO2 returned PAFAH2 inh 55*, PAFAH1B3 inh 5, Apaf1 inhib -15, pPAFAH FP inh 21, PAFAH1B2 inh 0 and PAFAH2 FP conf 47*.
For CN1CCCC(CN2c3ccccc3Sc3ccccc32)C1 (stereo not drawn) the results were PAFAH2 inh 2, PAFAH1B3 inh 5, Apaf1 inhib 15, pPAFAH FP inh 3 and PAFAH1B2 inh -3.
COc1ccc(C(=O)OCC(=O)NC2CC2)cc1[N+](=O)[O-] was read as PAFAH2 inh 31*, PAFAH1B3 inh 12, Apaf1 inhib 0, pPAFAH FP inh 11, PAFAH1B2 inh 5 and PAFAH2 FP conf 24.
O=C(CCCOC(=O)c1ccc(O)cc1)c1ccccc1 was read as PAFAH2 inh 50*, PAFAH1B3 inh 8, Apaf1 inhib 0, pPAFAH FP inh 13, PAFAH1B2 inh 8 and PAFAH2 FP conf 45*.
Screening COc1ccc(C(=O)NC(=S)Nc2ccc(CN3CCOCC3)cc2)cc1Br returned PAFAH2 inh 4, PAFAH1B3 inh 11, Apaf1 inhib 20, pPAFAH FP inh 3 and PAFAH1B2 inh -6.
Screening CCOC(=O)C1=C(C)N(C[C@@H]2CC[C@@H](Cc3ccc(-c4ccccc4)cc3)O2)C(=O)NC1c1ccc(C(F)(F)F)cc1 (stereo partly drawn) returned PAFAH2 inh 1, PAFAH1B3 inh 2, Apaf1 inhib 30, pPAFAH FP inh 8 and PAFAH1B2 inh 7.
CCCc1cc(=O)oc2cc(C)cc(OC(C)C(=O)NCc3ccncc3)c12 (stereo not drawn) was read as PAFAH2 inh -4, PAFAH1B3 inh 0, Apaf1 inhib 6, pPAFAH FP inh 4 and PAFAH1B2 inh 3.
For CC(C)[C@@H](CSc1ccccc1)N1CCN(Cc2ccccc2)CCC1=O the results were PAFAH2 inh 2, PAFAH1B3 inh -2, Apaf1 inhib 1, pPAFAH FP inh 4 and PAFAH1B2 inh 6.
For NC(=S)N/N=C/c1ccc(C23CC4CC(CC(C4)C2)C3)cc1 the results were Apaf1 inhib 32 and pPAFAH FP inh 8.
`COc1ccc(Br)cc1/C=N/NC(=O)c1cc(Br)ccc1O` gave Apaf1 inhib 7 and pPAFAH FP inh 5.
`COc1ccc(/C=N/NC(=O)C(=O)/C=C2\NC3(CCCC3)Cc3ccccc32)cc1` gave PAFAH2 inh -14, PAFAH1B3 inh 0, Apaf1 inhib 21, pPAFAH FP inh 1 and PAFAH1B2 inh -5.
For CCOC(=O)/C(=C\C=C\N1CCOCC1)C(C)=O the results were PAFAH2 inh -1, PAFAH1B3 inh -5, Apaf1 inhib -12, pPAFAH FP inh 6 and PAFAH1B2 inh -4.
O=C1OC(c2ccccc2)Sc2ccccc21 (stereo not drawn) was read as PAFAH2 inh 81*, PAFAH1B3 inh 2, PAFAH1B2 inh 5 and PAFAH2 FP conf 85*.
For O=S(=O)(Nc1ncccn1)c1ccc(NC(=S)Nc2cccc(Cl)c2)cc1 the results were Apaf1 inhib -14 and pPAFAH FP inh -7.
Screening CCn1c(CNC(=O)c2ccccc2F)nnc1SCC(=O)NC1CCCCC1 returned PAFAH2 inh -6, PAFAH1B3 inh 7, Apaf1 inhib -9, pPAFAH FP inh -5 and PAFAH1B2 inh 0.
For Cc1[nH]n(-c2ccccc2)c(=O)c1C(=O)c1cccc(F)c1 the results were PAFAH2 inh -3, PAFAH1B3 inh 3, Apaf1 inhib -5, pPAFAH FP inh 2 and PAFAH1B2 inh -4.
`COc1ccc(NS(=O)(=O)c2cccc(NC(=O)c3ccc(Cl)nc3)c2)cc1` gave PAFAH2 inh -11, PAFAH1B3 inh -10, Apaf1 inhib -2, pPAFAH FP inh 17 and PAFAH1B2 inh 1.
